From ChEMBL document CHEMBL5360668, “Discovery of Potent Allosteric DRP1 Inhibitors by Disrupting Protein-Protein Interaction with MiD49” (ACS Med Chem Lett, 2023)
Converted amounts (≈) assume the structure as drawn. The source made the active and inactive calls. No cut-off for these calls is given here.

Experiments:
[1] = Negative allosteric modulator activity at human N-terminal His-tagged DRP1-human C-terminal GST-tagged MiD49 protein protein interaction expressed in Escherichia coli BL21 (DE3) incubated for 90 mins by AlphaLISA assay
Method in brief: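 AlphaLISA proximity assay. Glutathione donor and nickel chelate acceptor beads added, then 60 min at room temperature protected from light before signal read. Hits run as 11-point dose–response with TruHits counter-screen.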

A549 [2] = assay: Inhibition of CCCP-induced mitochondrial morphology change in human A549 cells at 10 uM preincubated for 1 hr followed by CCCP stimulation for 3 hrs by Alexa Fluor 488/Hoechst 33342 staining based high-content imaging analysis; assay type: functional, cell-based; conditions: time 4.0 hrs
Method in brief: (§1)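 A549 cells exposed to compound 1 h at 37 °C, then co-treated with CCCP (5 μM) a further 3 h at 37 °C. Cells fixed in paraformaldehyde and stained with anti-TOM20 primary and goat anti-mouse secondary. Mitochondrial morphology scored by high-content imaging with a supervised machine-learning classifier trained on control siRNA (normal), OPA1 siRNA (fragmented) and DRP1 siRNA (hypertubular) images.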

A549 [3] = assay: Inhibition of CCCP-induced mitochondrial fragmentation in human A549 cells at 0.37 to 3.3 uM preincubated for 1 hr followed by CCCP stimulation for 3 hrs by Alexa Fluor 488/568 and Hoechst staining based high-content imaging analysis; assay type: functional, cell-based; conditions: dose 0.37-3.3 µM, time 4.0 hrs; method in brief: as §1
[4] = Solubility of compound in PBS at pH 7.5; assay type: physicochemical
A549 [5] = assay: Inhibition of CCCP-induced mitochondrial fragmentation in human A549 cells preincubated for 1 hr followed by CCCP stimulation for 3 hrs by Alexa Fluor 488/568 and Hoechst staining based high-content imaging analysis; assay type: functional, cell-based; conditions: time 4.0 hrs; method in brief: as §1

| Compound | IC50 [1] [µM] | also measured |
| --- | --- | --- |
| CC(C)C(=O)Nc1ccc2nc(-c3ccccc3)cc(N3CCOCC3)c2c1 | 22 | – |
| O=C(Nc1ccc2nc(-c3ccccc3)cc(N3CCC3)c2c1)C1COC1 | 0.1 | inhibition (A549 [2]): Active; inhibition (A549 [3]): Active; solubility [4]: 281 µM (≈ 101 µg/mL); inhibition (A549 [5]): Dose-Dependent Effect |
| COc1ccc(-c2cc(N3CCC3)c3cc(NC(=O)C4COC4)ccc3n2)cc1 | 0.14 | – |
| CC(C)C(=O)Nc1ccc2nc(-c3ccccc3)cc(N(C)C)c2c1 | 11 | – |
| CC(C)C(=O)Nc1ccc2nc(-c3ccccc3)cc(N3CCCCC3)c2c1 | 13 | – |
| O=C(Nc1ccc2nc(-c3ccccc3)cc(N3CC(O)C3)c2c1)C1COC1 | 0.29 | – |
| CC(C)C(=O)Nc1ccc2nc(-c3ccccc3)cc(N3CC(F)C3)c2c1 | 0.29 | – |
| CC(C)C(=O)Nc1ccc2nc(-c3ccccc3)cc(N3CCC3)c2c1 | 0.12 | – |
| CCOc1cc(-c2ccccc2)nc2ccc(NC(=O)C(C)C)cc12 | 3.6 | – |
| CC(C)C(=O)Nc1ccc2nc(-c3ccccc3)cc(-n3cccn3)c2c1 | 12 | – |

Now from value to molecule, other results behind:

| IC50 [1] [µM] | Compound | also measured |
| --- | --- | --- |
| 0.58 | CC1CN(c2cc(-c3ccccc3)nc3ccc(NC(=O)C(C)C)cc23)C1 | – |
| 22 | CC(C)C(=O)Nc1ccc2nc(-c3ccccc3)cc(-n3ccnc3)c2c1 | – |
| 0.45 | CC(C)C(=O)Nc1ccc2nc(-c3ccccc3)cc(N3CCCC3)c2c1 | – |
| > 100 | CC(C)C(=O)Nc1ccc2nc(-c3ccccc3)cc(N3CCCC3=O)c2c1 | – |
| 0.05 | Cc1ccc(-c2cc(N3CCC3)c3cc(NC(=O)C(C)C)ccc3n2)cc1 | solubility [4]: 11 µM (≈ 3.95 µg/mL) |
| 4.3 | CCNc1cc(-c2ccccc2)nc2ccc(NC(=O)C(C)C)cc12 | – |
